Measurements reported in paper PMC10155261 (European journal of medicinal chemistry, 2022).
Like-named read-outs stand apart in the source and are kept apart here. One block for each compound: values may come before it.

Assays:
LPA5 [1] = details: read-out: IC50, binding to [^3H]LPA; literature value ref 8; cited from earlier work
hLPA5 [2] = target: T1, hLPA5 (Homo sapiens, UniProt Q9H1C0); test: LPA5 TR-FRET Lance Ultra cAMP assay; format: cell-based; details: for fold less potent than 2: cAMP assay
[3] = system: fentanyl-induced mechanical hypersensitivity in rats; test: Fentanyl; format: in vivo; details: i.p.
[4] = Metabolic stability in rat liver microsomes; format: in vitro ADME; details: pH 7.4
In short: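 Rat liver microsomes (0.5 mg/mL protein) were used in 100 mM potassium phosphate, pH 7.4, at 37 °C, with NADPH at 1 mM final. Samples were taken at 0, 5, 15, 30 and 45 min and quenched 1:1 in cold acetonitrile containing labetalol and glyburide. Parent was measured by LC-MS/MS, and half-life and in vitro clearance were calculated. Two independent experiments in duplicate.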

[5] = system: >50 GPCRs (NIMH Psychoactive Drug Screening Program panel); test: NIMH PDSP radioligand binding panel; details: < 50% inhibition at 10 μM or pKi ≤ 6
[6] = system: CFA-induced nociceptive hypersensitivity in rats; test: CFA-induced inflammatory pain model, von Frey mechanical nociception; format: in vivo, Sprague-Dawley rats; details: i.p.; for duration of effect in CFA model: 65 and 66 at 17.8 mg/kg, 2 at 32 mg/kg
dopamine D3 = dopamine D3 (Homo sapiens, UniProt P35462); test: NIMH PDSP radioligand binding, D3
P-glycoprotein (MDR1) = test: Bidirectional MDCK-MDR1 permeability; format: in vitro ADME; details: dog, MDCK-MDR1, pH 7.4
In short: (§1)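 MDCK-mdr1 cells (passage 5) were grown on polycarbonate Transwell supports for 3 days and rinsed with warm HBSS. They were pre-incubated 30 min at 37 °C in HBSS with 10 mM HEPES and 0.25% BSA, pH 7.4, then TEER was measured. Test compound at 10 μM went to the apical donor (A-to-B) or basolateral donor (B-to-A) side, at 37 °C with light agitation. Receiver was sampled at 30, 60 and 90 min and analysed by LC-MS/MS. Papp came from dQ/dt, area 1.12 cm2 and initial donor concentration. Atenolol and propranolol were references.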

[7] = Bidirectional MDCK-MDR1 permeability; format: in vitro ADME; details: dog; for Papp B→A at 90 min, 10 μM: MDCK-MDR1, pH 7.4, Papp (B-to-A), MDCK-MDR1 Transwell
In short: as §1

[8] = system: locomotor activity in rats; test: Locomotor activity; format: in vivo; details: 17.8 mg/kg i.p., 60 min pretreatment, P > 0.05
Plasma protein binding = format: in vitro ADME; details: rat
In short: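 Equilibrium dialysis: test compound or controls at 1 μM in rat plasma, in triplicate, against buffer across a 12–14K MWCO cellulose membrane. Incubation ran 6 h at 37 °C with light agitation to equilibrium. Plasma and buffer were extracted with cold acetonitrile/methanol (1:1) and quantified by LC-MS/MS against standard curves. Acebutolol (low-bound) and warfarin (high-bound) served as controls.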

LPA1–LPA4 receptors = test: LPA1–LPA3 calcium mobilization; format: cell-based; details: 10 μM in Ca2+ for LPA1–LPA3 and cAMP for LPA4
In short: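 Selectivity was tested with test compound at 10 μM. LPA1–LPA3 calcium mobilization was run externally in CHO cells over-expressing each receptor, under the provider's protocols. LPA4 was a TR-FRET cAMP assay in LPA4-overexpressing CHO cells, following the LPA5 cAMP method but against 250 nM hexadecyl LPA 16:0 (EC80).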

hLPA5 [9] = target: T1, hLPA5; test: LPA5 calcium mobilization assay; format: cell-based; details: for fold less potent than 2: in both calcium mobilization and cAMP assays
In short: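 RH7777-hLPA5 cells were plated on poly-D-lysine at 20,000 cells/well in 0.2% FBS medium for 18–20 h at 37 °C. They were loaded 45 min with Calcium 5 dye in HBSS, 20 mM HEPES and 2.5 mM probenecid, pH 7.4. Eight test-compound concentrations were pre-incubated for 15 min at 37 °C, then hexadecyl LPA 16:0 EC80 (30 nM) was added at 10 s. Fluorescence (485/525 nm) was read every 1 s for 90 s. IC50 came from a three-parameter logistic fit of RFU. Duplicate determinations; two or at least three independent experiments.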

[10] = system: CCI-induced mechanical allodynia in rats; test: Chronic constriction injury; format: in vivo, Sprague-Dawley rats; details: i.p.
LPA5 [11] = details: cAMP assay ref 31; cited from earlier work
MDCK-mdr1 cells = test: Bidirectional MDCK-MDR1 permeability; format: in vitro ADME; details: MDCK-MDR1 Transwell, 10 μM
In short: as §1

LPA5 [12] = details: SAR study of Kawamoto et al. ref 32; cited from earlier work

T1 sequence (Q9H1C0 whole entry): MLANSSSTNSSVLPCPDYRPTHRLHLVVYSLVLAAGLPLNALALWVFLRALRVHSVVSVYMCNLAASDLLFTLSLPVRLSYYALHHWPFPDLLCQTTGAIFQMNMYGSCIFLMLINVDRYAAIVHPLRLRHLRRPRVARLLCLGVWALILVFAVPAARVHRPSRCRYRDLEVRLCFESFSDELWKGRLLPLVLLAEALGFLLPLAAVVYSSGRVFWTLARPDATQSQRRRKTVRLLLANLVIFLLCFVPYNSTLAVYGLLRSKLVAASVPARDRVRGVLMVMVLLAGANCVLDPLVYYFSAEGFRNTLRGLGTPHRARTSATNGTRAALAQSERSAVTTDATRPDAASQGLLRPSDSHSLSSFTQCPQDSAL
Sequence of dopamine D3 (P35462 whole entry): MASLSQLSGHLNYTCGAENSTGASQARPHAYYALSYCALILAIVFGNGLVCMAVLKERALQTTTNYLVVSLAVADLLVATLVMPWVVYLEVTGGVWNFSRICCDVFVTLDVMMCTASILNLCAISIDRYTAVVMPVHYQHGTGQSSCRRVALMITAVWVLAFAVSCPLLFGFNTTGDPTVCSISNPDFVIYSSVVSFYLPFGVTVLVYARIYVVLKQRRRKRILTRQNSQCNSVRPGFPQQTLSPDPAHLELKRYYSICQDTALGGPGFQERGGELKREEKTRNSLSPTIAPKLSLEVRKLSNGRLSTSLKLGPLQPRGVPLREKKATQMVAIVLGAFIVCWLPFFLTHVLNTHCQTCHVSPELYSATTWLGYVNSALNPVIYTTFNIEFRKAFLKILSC

Structure (SMILES): CCCCCCCCCCCCCCCCOC[C@@H](O)COP(=O)(O)O [hexadecyl LPA 16:0, reference compound]
IC50 (LPA5 [1]): 7.5 nM | potency difference between cAMP and calcium mobilization assays (hLPA5 [2]): about 6 fold

Structure (SMILES): COc1cc2c(C(=O)N3CCCCC3)cn(-c3noc4ccc(C)cc34)c(=O)c2cc1OC [Compound 2, 6,7-Dimethoxy-2-(5-methylbenzo[d]isoxazol-3-yl)-4-(piperidine-1-carbonyl)isoquinolin-1(2H)-o-ne, reference compound]
effect on CFA-induced nociceptive hypersensitivity ([6]; 32 mg/kg): did not fully reverse the nociceptive hypersensitivity | duration of effect in CFA model [6]: ~ 2 h | IC50 (LPA5 [11]): 38 nM | antinociceptive effect in CCI model ([10]; 32 mg/kg): full antinociceptive effects

Structure (SMILES): CCN1CCc2ccc(-n3cc(C(=O)N4CCC(F)CC4)c4cc(OC)c(OC)cc4c3=O)cc21 [Compound 3, 2-(1-Ethylindolin-6-yl)-4-(4-fluoropiperidine-1-carbonyl)-6,7-dimethoxyisoquinolin-1(2H)-one, reference compound]
IC50 (LPA5 [12]): 120 nM | fold less potent than 2 (hLPA5 [9]): 2–3 fold

Continued, in another order:

CLint scaled at 0.75 h [4]: 74.7 mL/min/kg | Ki (dopamine D3): 380 nM | efflux ratio at 90 min, 10 μM (P-glycoprotein (MDR1)): < 2.5 | Papp A→B at 90 min, 10 μM ([7]; MDCK-MDR1, pH 7.4): 30.4 ×10⁻⁶ cm/s | Papp B→A at 90 min, 10 μM [7]: 38.7 ×10⁻⁶ cm/s | fold less potent than 2 (hLPA5 [2]): 1.7 fold | fraction unbound at 6 h, 1 μM (Plasma protein binding): 0.01 | fold more potent than the 4-fluoro analog 65 (hLPA5 [9]; calcium assay): 2 fold
Structure (SMILES): C#CC1CCN(C(=O)c2cn(-c3ccc4scc(C)c4c3)c(=O)c3cc(OC)c(OC)cc23)CC1 [Compound 66, 4-(4-Ethynylpiperidine-1-carbonyl)-6,7-dimethoxy-2-(3-methylbenzo[b]thiophen-5-yl)isoquinoli-n-1(2H)-one]
dose achieving statistical significance in OIH model [3]: 5.6 mg/kg | effect on fentanyl-induced mechanical hypersensitivity (OIH) [3]: dose-dependently and significantly mitigated this mechanical hypersensitivity | affinity for panel receptors [5]: no significant affinity for most of the receptors | effect on CFA-induced nociceptive hypersensitivity ([6]; 17.8 mg/kg): markedly alleviated nociceptive hypersensitivity | duration of effect in CFA model [6]: ~ 5 h | effect on locomotor activity [8]: did not have any measurable effect on the locomotor activity | LPA1–LPA4 inhibition (LPA1–LPA4 receptors): <50% | effect on CCI-induced mechanical allodynia ([10]; 17.8 mg/kg): completely reversed this hypersensitivity condition

IC50 (hLPA5 [2]): 890 ± 100 nM | fold less potent than 2 (hLPA5 [2]): 4 – 10 fold | fold more potent than the unsubstituted piperidine 15 (hLPA5 [9]; calcium assay): ~ 2 fold
Structure (SMILES): C#CC1CCN(C(=O)c2cn(-c3cccc(N(C)C)c3)c(=O)c3cc(OC)c(OC)cc23)CC1 [Compound 26, 2-(3-(Dimethylamino)phenyl)-4-(4-ethynylpiperidine-1-carbonyl)-6,7-dimethoxyisoquinolin-1(2-H)-one]

CLint scaled at 0.75 h [4]: 48.4 mL/min/kg | Papp (B-to-A) (MDCK-mdr1 cells): 30.4 10^−6 cm/s | efflux ratio at 90 min, 10 μM (P-glycoprotein (MDR1)): < 2.5 | Papp B→A at 90 min, 10 μM [7]: 31.1 ×10⁻⁶ cm/s | potency difference between cAMP and calcium mobilization assays (hLPA5 [2]): 4.9 fold | fold less potent than 2 (hLPA5 [9]): 1.5–2 fold
Structure (SMILES): COc1cc2c(C(=O)N3CCC(F)CC3)cn(-c3ccc4scc(C)c4c3)c(=O)c2cc1OC [Compound 65, 4-(4-Fluoropiperidine-1-carbonyl)-6,7-dimethoxy-2-(3-methylbenzo[b]thiophen-5-yl)isoquinolin-1(2H)-one]
affinity for panel receptors [5]: no significant affinity for most of the receptors | effect on CFA-induced nociceptive hypersensitivity ([6]; 17.8 mg/kg): markedly alleviated nociceptive hypersensitivity | duration of effect in CFA model [6]: ~ 5 h | LPA1–LPA4 inhibition (LPA1–LPA4 receptors): <50%

potency difference between cAMP and calcium mobilization assays (hLPA5 [2]): 3.9 fold
Structure (SMILES): COc1cc2c(C(=O)N3CCCCC3)cn(-c3ccc4occ(C)c4c3)c(=O)c2cc1OC [Compound 56, 6,7-Dimethoxy-2-(3-methylbenzofuran-5-yl)-4-(piperidine-1-carbonyl)isoquinolin-1(2H)-one]
